Screening data deposited in PubChem BioAssay by several laboratories.
CXCR6 inh: inhibitors of human CXCR6 receptor; O00574; CHO-K1 PathHunter CXCR6 beta-arrestin, luminescence; inhibition, % at 20 µM; actives 0.36% (n = 360,000); in the data active = inhibition above about 34%, passing the limit was not always enough;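 note: antagonist mode with CXCL16 agonist at 10 nM final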
EBI2 antag: EBI2 (human) antagonism | actives 0.81% (n = 360,000) | EBI2 beta-arrestin recruitment, luminescence, 7a,25-OHC stimulated | P32249 | inhibition, % at 5 µM; in the data active = inhibition above about 38%;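 note: enzyme fragment complementation signal reports receptor beta-arrestin coupling in cells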
APJ antagonist: APJ receptor antagonism. P35414. CHO-K1 APJ beta-arrestin complementation, luminescence. actives 0.32% (n = 330,000). inhibition, % at 20 µM;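 active = inhibition above about 40% at 20 µM, limit read from the data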;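 note: cells challenged with 10 nM apelin-13 agonist together with compound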
Target sequence (P35414 whole entry, looked up): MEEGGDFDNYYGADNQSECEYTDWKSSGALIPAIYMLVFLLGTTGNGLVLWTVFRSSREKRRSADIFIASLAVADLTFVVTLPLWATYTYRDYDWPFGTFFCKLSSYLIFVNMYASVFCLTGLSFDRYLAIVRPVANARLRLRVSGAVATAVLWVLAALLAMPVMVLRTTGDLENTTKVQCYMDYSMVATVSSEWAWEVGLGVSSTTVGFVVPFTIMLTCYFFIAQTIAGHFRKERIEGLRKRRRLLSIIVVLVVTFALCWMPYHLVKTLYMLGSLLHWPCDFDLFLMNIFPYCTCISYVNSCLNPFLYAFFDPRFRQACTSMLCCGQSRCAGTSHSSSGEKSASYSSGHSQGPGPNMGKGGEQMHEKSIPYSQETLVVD
APJ ag: agonists of human APJ apelin receptor; P35414; CHO-K1 APJ PathHunter beta-arrestin, luminescence; 0% DMSO wells, 100% apelin; activation, % at 20 µM; actives 0.11% (n = 330,000);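 active = activation more than six SD over the plate average, tested at 20 µM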
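Test system – PathHunter CHO-K1 APJ (AGTRL-1) beta-arrestin reporter cells · Input – 1000 cells/well · Compound – single test compound dose, 20 µM final, 1% DMSO · Times – compound stimulation 90 min at 25 °C, detection 60 min · Technique – beta-gal luminescence · Read-out basis – APJ–arrestin association signal · Control set – negative DMSO alone, positive Apelin-13 at 10 nM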
m5-HT2A agonist: activates the mouse 5-HT2A serotonin receptor; AID 624169; P35363; CHO-K1 mHTR2A beta-arrestin complementation, luminescence; percent of 30 µM serotonin response; activation, % at 7.6 µM; actives 0.66% (n = 360,000);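 active = activation above a run cutoff, the mean activation of all tested compounds plus 3 SD, cut at about 14% in these data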
CCR6 antag: blocks CCL20-driven beta-arrestin recruitment at human CCR6. P51684. CHO-K1 CCR6 PathHunter beta-arrestin, luminescence, CCL20-stimulated. inhibition, % at 20 µM. actives 0.49% (n = 340,000). AID 493098;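 active = compounds whose inhibition of the agonist-driven luminescence signal at 20 µM reaches about 50%, limit read from the data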;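 note: cells stimulated with CCL20 at 14 nM final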
EBI2 antag conf: confirmation of human EBI2 receptor antagonists; EBI2 beta-arrestin luminescence, 7a,25-OHC antagonism; shares compounds with EBI2 antag; actives 29% (n = 2,400); inhibition, % at 5 µM;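 active = inhibition of at least 50%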
EBI2 agonist: activates EBI2, counter-screen for EBI2 antagonists. shares compounds with EBI2 antag. EBI2-expressing cells, agonist mode, luminescence, 60 min; 0% vehicle, 100% 7α,25-dihydroxycholesterol control. activation, % at 5 µM. 2,400 tested, under 10 active;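 active = activation of at least 50%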
bGal counter: counter-screen for EBI2 antagonists: E. coli beta-galactosidase inhibition; shares compounds with EBI2 antag; purified beta-galactosidase, luminescent Galacton Star, 15 min; inhibition, % at 5 µM; actives 1% (n = 2,400); AID 652176;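 active = replicate-average signal at least 3 plate SD below neutral wells, shown as high inhibition, flagging enzyme-inhibiting false positives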;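 note: higher means stronger loss of beta-gal luminescence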
A number is an active result; 0 = inactive; - = no result given. Shown are actives, neighbours in structure and some others; about 2.1% of the full set was active somewhere.

SMILES	CXCR6 inh	EBI2 antag	APJ antagonist	APJ ag	m5-HT2A agonist	CCR6 antag	EBI2 antag conf	EBI2 agonist	bGal counter
COC(=O)C1=C(c2ccc(OCc3ccccc3)cc2)C[C@@H]2CC[C@H]1N2C(=O)NCc1ccccc1C(F)(F)F	0	63	-	-	0	-	0	0	0
COC(=O)C1=C(c2ccc(F)cc2OCc2ccccc2)C[C@@H]2CC[C@H]1N2C(=O)NCCOc1ccc(OC)cc1	0	48	0	0	0	0	0	0	0
COc1ccc(OCC(=O)N2CCN(C3CCC(c4ccccc4)CC3)CC2)cc1 (stereo unspecified)	0	85	0	0	0	0	63	0	0
COc1ccc(OCC(=O)N2CCN(C/C=C/c3ccccc3)CC2)cc1	0	93	0	0	0	0	77	0	0
O=c1[nH]c2ccccc2n1C1CCN(C(c2ccccc2)c2nnnn2-c2ccc3c(c2)OCCO3)CC1 (stereo unspecified)	0	0	-	-	0	-	-	-	-
Cc1nc2cc(F)ccc2n1C1CCN(Cc2nnnn2CCc2ccccc2)CC1	0	0	0	0	0	0	-	-	-
COC(=O)C1=C(c2ccc(F)cc2OCc2ccccc2)C[C@@H]2CC[C@H]1N2C(=O)NCC1CC1	0	0	0	0	0	0	-	-	-
O=C(COc1ccc(Cl)cc1)N1CCN(C/C=C/c2ccccc2)CC1	0	96	0	0	0	0	86	0	0
O=C(COc1ccccc1)N1CCN(CC(O)COc2ccccc2)CC1 (stereo unspecified)	0	0	0	0	0	0	-	-	-
COC(=O)C1=C(c2ccc(-c3ccccc3)c(F)c2)C[C@@H]2CC[C@H]1N2C(=O)NCCc1ccccc1	0	44	0	0	0	0	0	0	0
COC(=O)N(c1ccccc1)P1(=S)OCCO1	0	0	0	0	0	0	-	-	-
COC(=O)C1=C(c2cc3ccccc3s2)C[C@@H]2CC[C@H]1N2C(=O)NCc1ccc(C(F)(F)F)cc1	0	0	0	0	0	0	-	-	-
CCN1C[C@]2(C)CC[C@H](OC)[C@]34C2[C@H](OC(C)=O)[C@@]2(OCO[C@@]25C[C@H](OC)[C@H]2C[C@]3(O)C5[C@H]2OC)[C@@H]14	0	0	0	0	0	0	-	-	-
CC(=Nc1ccccc1N)c1c(O)n(C)c(=O)[nH]c1=O	0	0	0	0	0	0	-	-	-
C=CCOC(=O)c1ccccc1N	0	0	0	0	0	0	-	-	-
COC(=O)C1=C(c2ccccc2OCc2ccccc2)C[C@@H]2CC[C@H]1N2C(=O)NCc1ccc(N(C)C)cc1	0	0	0	0	0	0	-	-	-
Cc1cccc(OP(N)(N)=O)c1C	0	0	0	0	0	0	-	-	-
COC(=O)C1=C(c2ccc(Cl)c(C(F)(F)F)c2)C[C@@H]2CC[C@H]1N2C(=O)NCCOc1ccc(OC)cc1	0	44	0	0	0	0	0	0	0
Cc1ccc(S(=O)(=O)N2CCC(C(=O)N3CCC4(CC3)OCCO4)CC2)cc1	0	0	0	0	0	0	-	-	-
COC(=O)C1=C(c2ccc(-c3ccccc3)c(F)c2)C[C@@H]2CC[C@H]1N2C(=O)NCCOc1ccc(OC)cc1	0	54	0	0	0	0	0	0	0
COC(=O)C1=C(c2ccccc2OCc2ccccc2)C[C@@H]2CC[C@H]1N2C(=O)NCc1ccc(Cl)cc1	0	44	0	0	0	0	0	0	0
CC(c1ccccc1)[n+]1ccccc1 (stereo unspecified)	0	0	0	0	0	0	-	-	-
COc1cc(OC)c(OC)cc1CN1CCN(C(=O)COc2ccc3ccccc3c2)CC1	0	71	0	0	0	0	0	0	0
CSc1ccc(CN2CCN(C(=O)COc3ccc(C)cc3)CC2)cc1	0	92	0	0	0	0	71	0	0
O=NN1CCCCC1	0	0	0	0	0	0	-	-	-
SMILES	CXCR6 inh	EBI2 antag	APJ antagonist	APJ ag	m5-HT2A agonist	CCR6 antag	EBI2 antag conf	EBI2 agonist	bGal counter
CN1CCCN(C(=O)COc2ccccc2)CC1	0	0	0	0	0	0	-	-	-
O=C(c1cc2cc(Br)ccc2[nH]1)N1CCC2(CC1)OCCO2	0	84	0	0	0	0	67	0	0
O=C(Cc1ccccc1)Oc1ccc(N2C(=O)C3CCCCC3C2=O)cc1 (stereo unspecified)	0	0	0	0	0	0	-	-	-
COc1cccc(CN2CCN(C(=O)COc3ccc4ccccc4c3)CC2)c1	0	95	0	0	0	0	74	0	0
Cc1cccc(OCC(=O)N2CCN(Cc3ccc4c(c3)OCO4)CC2)c1	0	0	0	0	0	0	-	-	-
O=C(COc1ccccc1)N1CCN(C/C=C/c2ccccc2)CC1	0	72	0	0	0	0	60	0	0
Cc1cccc(CCNCc2cc3cc(C)cc(C)c3[nH]c2=O)c1	0	0	0	0	0	0	-	-	-
Cc1cc(OCc2nn[nH]n2)c2c3c(c(=O)oc2c1)CCCC3	0	0	0	0	0	0	-	-	-
O=c1c(C=NCc2cccs2)c(O)n(C2CCCCC2)c(=O)n1C1CCCCC1	0	44	0	0	0	0	0	0	0
O=C(COc1ccc(Br)cc1)N1CCN(Cc2ccncc2)CC1	0	68	-	-	0	0	54	0	0
Clc1ccccc1N1CCN(Cc2ccc3c(c2)OCO3)CC1	0	0	0	0	0	0	-	-	-
Cc1nc2cc(C(F)(F)F)ccc2n1C1CCN(Cc2nnnn2CCc2ccccc2)CC1	0	37	0	0	0	0	0	0	0
